The values below come from ChEMBL document CHEMBL4513216, “Probing the Open Global Health Chemical Diversity Library for Multistage-Active Starting Points for Next-Generation Antimalarials” (ACS Infect Dis, 2020).

This data set in a line: Toxicity liver stage against HepG2, at 10uM. The note with it: human, HepG2-A16-CD81EGFP cells; read-out: INHIBITION
Format: cell-based. Set-up: test concentration 10 uM, cell line HepG2-A16-CD81EGFP. In outline:
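Uninfected HepG2-A16-CD81EGFP cells, 3 × 10^3 per well, 1536-well, plated on prespotted compound at 10 μM final, parasite-free screening media added to match infected plates; puromycin 10 μM positive, DMSO 0.5% negative; run in parallel with 48 h PbLuc assay at 37 °C, 5% CO2; viability by CellTiter-Glo luminescence, normalized to controls.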
In the case of `COCCCN(Cc1ccccn1)S(=O)(=O)Cc1ccccc1`, the cytotoxicity at 10 µM amounted to 14.4%. As for `CC(=O)N1CC[C@H]2NC(=O)N(Cc3ccccc3)C(=O)[C@H]21`, the cytotoxicity at 10 µM is 4.47%.

With `Cc1nn(-c2cc(Cl)cc(Cl)c2)c(C)c1CCC(=O)O`, the cytotoxicity at 10 µM was 3.8%.

Regarding `Cn1nc(-c2cccc(Cl)c2)c(Br)c1C(=O)O`, the cytotoxicity at 10 µM was -56.5%. Take `Cc1nc(N(C)C)nc(C)c1NC(=O)c1ccccc1C(F)(F)F`: the cytotoxicity at 10 µM is -1.94%. As for `c1cc(-c2nnc3sc(CCN4CCCC4)nn23)ccn1`, the cytotoxicity at 10 µM is -4.31%. Consider `O=c1[nH]c2c(c(=O)n1C1CCCCC1)CCC2Nc1ccc(Cl)cc1` (configuration not stated), for which the cytotoxicity at 10 µM came to 9.78%. Take `Cc1nn(Cc2ccc(C(=O)NCCCN3CCCC3=O)o2)c(C)c1Br`: the cytotoxicity at 10 µM was 9.35%. Regarding `Cc1cccc(CN2CCCC2c2cncc(Nc3nncs3)n2)c1` (configuration not stated), the cytotoxicity at 10 µM was -3.47%.

On to `Cc1nc(C)c(C(=O)N2CCCC2(C)C(=O)NC2CCCC2)o1` (configuration not stated), for which the cytotoxicity at 10 µM came out at 0.61%.

With `Cc1cc(C(=O)NCC(C)C)c2c(C3CCCN3)noc2n1` (configuration not stated), the cytotoxicity at 10 µM was 7.05%.

On to `O=C1NC2(Cc3ccccc31)CN(CC1CCNC1)C2` (configuration not stated), for which the cytotoxicity at 10 µM is 9.76%. As to `OCc1c(Cl)ncn1-c1ccccc1`, the cytotoxicity at 10 µM was -8.99%. On to `NC(=O)CS(=O)(=O)Cc1csc(-c2ccccc2)n1`, for which the cytotoxicity at 10 µM is -9.59%. For `Cc1noc(C2CCCN(C(=O)c3cc(Cl)cn3C)C2)n1` (configuration not stated), the cytotoxicity at 10 µM stood at 1.33%. Consider `CN1CCN(S(=O)(=O)c2ccc(Sc3nccn3C)nc2)CC1`, for which the cytotoxicity at 10 µM is 10.2%. Consider `CS(=O)(=O)CCn1ccc(NC(=O)c2c(F)cccc2F)n1`, for which the cytotoxicity at 10 µM amounted to 18.2%. Consider `Cc1nc(NCc2nnc(C)n2C)c2c(CC(C)C)csc2n1`, for which the cytotoxicity at 10 µM is 9.56%.

In the case of `O=C(O)c1ccn(-c2ccc(NC(=O)c3ccccc3Cl)cc2)n1`, the cytotoxicity at 10 µM was -140%. On to `Cc1cc(C)c(CNC(=O)NCCNc2ccccn2)c(=O)[nH]1`, for which the cytotoxicity at 10 µM was -37%. Take `Cc1nc(CCCNC(=O)c2cc(F)ccc2O)n[nH]1`: the cytotoxicity at 10 µM is -5.32%.

In the case of `CC(C)(C)CCCC(=O)Nc1ccnn1C1CCS(=O)(=O)C1` (configuration not stated), the cytotoxicity at 10 µM was -9.92%. With `CCc1nc(C)c(C(C)N(C)CCc2ccncc2)s1` (configuration not stated), the cytotoxicity at 10 µM was determined as 23.5%. Consider `N#Cc1cccnc1N1CCCN(C(=O)CCc2cccs2)CC1`, for which the cytotoxicity at 10 µM is -15.8%. In the case of `COc1ccc(NC(=O)CN2CCCCC2C2OCCO2)cc1` (configuration not stated), the cytotoxicity at 10 µM stood at 30.9%. The figure for `O=C(NC1CCN(C2CC2)CC1)NC1CCOc2ccc(Br)cc21` (configuration not stated) is -3.43%; for `CN(Cc1ccco1)Cc1ccccc1CNC(=O)c1csnn1` it is 7.88%; for `CCOCC(O)CN1CCN(C(=O)c2ccc(N(C)C)nc2)CC1` (configuration not stated) it is -5.18%. `CN(Cc1cnn(C)c1)C(=O)c1ccnc(OC2CCC2)c1`: the cytotoxicity at 10 µM was found to be 3.82%. In the case of `Cc1cc(C)n(CC2CN(Cc3ccc(C(N)=O)cc3)CCO2)n1` (configuration not stated), the cytotoxicity at 10 µM is -15.1%. For the compound `Cn1ncc2c(=O)[nH]c(CN3CCCc4cc(F)cc(F)c43)nc21`, the cytotoxicity at 10 µM is -1.76%.

With `CCC(C)NC(=O)CS(=O)(=O)Cc1nc(-c2cccs2)no1` (configuration not stated), the cytotoxicity at 10 µM is 2.04%.

Take `N#CCCN(Cc1ccccn1)Cn1cc(Cl)cn1`: the cytotoxicity at 10 µM came out at 1.49%. The figure for `CS(=O)(=O)NCC1(c2ccccc2Br)CC1` is -5.51%. For the compound `CN(C)S(=O)(=O)NCC1(c2ccccc2Br)CC1`, the cytotoxicity at 10 µM was 1.94%. With `CCc1noc(CC)c1CC(=O)N1CCN(C(C#N)C(C)C)CC1` (configuration not stated), the cytotoxicity at 10 µM was -9.66%.

As for `Cc1nc(-c2ccccc2)n(CC(=O)NC(C2CC2)C2CC2)n1`, the cytotoxicity at 10 µM was determined as 11%.

Regarding `COc1ccc(CSc2nnc(N)n2C2CC2)cc1Cl`, the cytotoxicity at 10 µM amounted to 0.00426%. Regarding `CCC(C)NS(=O)(=O)c1ccc(C(=O)N(C)C2(C#N)CCC2)cc1` (configuration not stated), the cytotoxicity at 10 µM turned out to be 16.1%. In the case of `OC(COCc1ccccc1F)CN1CCC(Cn2cccn2)CC1` (configuration not stated), the cytotoxicity at 10 µM was -10.2%. In the case of `Cc1cnc(NCc2ccc(S(=O)(=O)N(C)C(C)C)cc2)nc1C`, the cytotoxicity at 10 µM worked out at 10.2%. `Cc1cc(C(C)NCCN2CCC(N(C)C)CC2)c(C)s1` (configuration not stated): the cytotoxicity at 10 µM is -0.85%.

As to `Cc1cc(NCCOCCS(C)(=O)=O)nc2ccccc12`, the cytotoxicity at 10 µM worked out at 4.4%. Take `CCOC1CCN(CCc2nc(-c3cccc(Cl)c3)no2)CC1`: the cytotoxicity at 10 µM was -0.139%. With `NC(=O)CCCNC(=O)COc1ccccc1C(F)(F)F`, the cytotoxicity at 10 µM was 2.49%. `Cn1cc(CN2CCC[C@]3(C[C@H](Oc4ccccn4)CO3)C2)cn1`: the cytotoxicity at 10 µM turned out to be 5.44%. On to `CC(C)(C)CC(=O)N1C[C@H]2CCN[C@H]2C1`, for which the cytotoxicity at 10 µM stood at 4.19%.

As to `CNC(=O)[C@H]1C[C@@H]2CN(C(=O)c3cncc(C)c3)C[C@@H]2N1C`, the cytotoxicity at 10 µM was -107%. For `Cc1ccc(NC(=O)N2CCC3(CCC(C(=O)N(C)C)O3)CC2)cc1` (configuration not stated), the cytotoxicity at 10 µM was -99.2%. Turning to `O=C(c1cscn1)N1CCc2ncc(CN3CCOCC3)n2CC1`, the cytotoxicity at 10 µM was -75.6%. For `O=C(c1ccnnc1)N1C[C@@H]2COC[C@]2(COCC2CC2)C1`, the cytotoxicity at 10 µM is -73.2%. `Cn1cc(-c2nnn3c2COC(CNCc2ccccn2)C3)cn1` (configuration not stated): the cytotoxicity at 10 µM is 0.298%.

In the case of `NC(=O)Cn1ccnc1C1CCCN(Cc2ccccc2OC(F)F)C1` (configuration not stated), the cytotoxicity at 10 µM was -22%. For `COCCc1ncc(CN2CCC3(CCCN(CC4CC4)C3)C2)cn1` (configuration not stated), the cytotoxicity at 10 µM is -4.07%. Take `CCc1cnc(C)nc1NCc1cnc2c(c1)CCC2`: the cytotoxicity at 10 µM worked out at 8.83%.

Take `COc1cc(CN2CC(=O)N(c3ccc(C)cc3)CC2C)cc(OC)c1` (configuration not stated): the cytotoxicity at 10 µM was 1.28%. For `CN(CCc1noc(C2CC2)n1)C(=O)CCc1cc2n(n1)CCCNC2`, the cytotoxicity at 10 µM is -0.645%. With `Cc1cc(C)nc(NCc2nnc3n2CCCCC3)n1`, the cytotoxicity at 10 µM is -10.6%. On to `CC(Nc1nc(-c2ccncc2)nc2c1CCNC2)c1ccccc1` (configuration not stated), for which the cytotoxicity at 10 µM is -9.94%.

`Cc1cc(C)n(C2CCN(C(=O)CN3C(=O)CSc4ccccc43)C2)n1` (configuration not stated): the cytotoxicity at 10 µM was -15.3%. In the case of `CCN1CC(C(=O)NCc2nc(C3CCCCC3)no2)CC1=O` (configuration not stated), the cytotoxicity at 10 µM is -3.68%. `CCN1CCCC(c2c(-c3ccccc3)ncn2Cc2cccnc2)C1` (configuration not stated): the cytotoxicity at 10 µM is -6.75%. As to `Fc1cccc(-c2cccc(N3CCC(NC4CCCOC4)CC3)c2)c1` (configuration not stated), the cytotoxicity at 10 µM was found to be 12%. The figure for `CC(C)c1noc(Cn2ncn3cccc3c2=O)n1` is -4.1%. Consider `O=C(c1cc(F)cc(Cl)c1)N1CCN(CCO)[C@@H]2CS(=O)(=O)C[C@@H]21`, for which the cytotoxicity at 10 µM is -2.24%.

Consider `CCCc1cc(C(=O)N(C)Cc2cnn(-c3cccc(OC)c3)c2)[nH]n1`, for which the cytotoxicity at 10 µM was -2.4%. Then `CCN1CC2(CCC1=O)CCN(Cc1nncn1C(C)C)CC2`, with 8.39%. The figure for `Cc1nc(C2CCCN2CC(=O)N2CCc3ccccc32)no1` (configuration not stated) is -19.6%; for `CCc1nc(C2CCCN2CCC(=O)N2CCc3ccccc32)no1` (configuration not stated) it is -23.7%. Then `COc1ccc(C2=CCN(C(=O)CN(C)Cc3ccco3)CC2)cc1`, with -6.16%; and `O=C(Cc1ccccc1)NCCNC(=O)c1scnc1Cl`, with -1.55%. For the compound `Cn1ccc(C(=O)NCc2ccc(N3CCCCC3)nc2)cc1=O`, the cytotoxicity at 10 µM was -10.8%. `CCc1csc(C2CCCN(C(=O)COc3cc(C)on3)C2)n1` (configuration not stated): the cytotoxicity at 10 µM was -9.71%. Take `Cc1cccc(NC(=O)N2CCN(Cc3noc(C4CC4)n3)CC2)c1`: the cytotoxicity at 10 µM is -10.1%. For the compound `CN(Cc1ccncc1)CC(c1cccs1)N1CCOCC1` (configuration not stated), the cytotoxicity at 10 µM was -15.7%. The figure for `COc1ccc(Cl)cc1NCC(=O)NCCc1ccccn1` is -8.26%. Turning to `CC(C)CCN(C)C(=O)c1nc(S(C)(=O)=O)n2ccccc12`, the cytotoxicity at 10 µM was -9.91%.

Regarding `CC(Cn1ccnc1)NC(=O)NCCc1ccccn1` (configuration not stated), the cytotoxicity at 10 µM was -6.05%.

`COc1ccc(C2=CCN(C(=O)CN(C)CC(C)C#N)CC2)cc1` (configuration not stated): the cytotoxicity at 10 µM was -9.52%. For the compound `Cc1ccn(-c2ccc(C(=O)N3CCCC(n4ccnc4)C3)cc2)n1` (configuration not stated), the cytotoxicity at 10 µM was -8.31%.

As to `CCN(Cc1cccc2c1OCO2)C(=O)Nc1ccncc1`, the cytotoxicity at 10 µM amounted to 2.58%. On to `CC(C)c1nc2c(n1C)CCN(CC(=O)Nc1nccs1)C2`, for which the cytotoxicity at 10 µM was found to be 1.88%.

For `OCCN(Cc1ccncc1)CC1(c2ccc(Cl)cc2)CC1`, the cytotoxicity at 10 µM was found to be 9.39%. Consider `Cn1nc(C2CCN(C(=O)Cc3cccc(F)c3)CC2)c2cccnc21`, for which the cytotoxicity at 10 µM is -0.439%.

For `Fc1ccc(CN2CCCn3nnc(COCC4CC4)c3C2)cc1`, the cytotoxicity at 10 µM was -109%.

`CO[C@@H]1CCN(Cc2cccs2)[C@@H]2CN(Cc3ccncc3)C[C@@H]21`: the cytotoxicity at 10 µM came out at 3.93%. Turning to `O=C(c1ccoc1)N1CCOC2(COCCN(c3ncccn3)C2)C1` (configuration not stated), the cytotoxicity at 10 µM was -98.4%. For `Cc1nc(COC[C@@H]2CC[C@H]3[C@H](CCN3c3ncccn3)O2)cs1`, the cytotoxicity at 10 µM is 2.19%. Then `OC1CCN(Cc2c(C3CCCNC3)[nH]c3ncccc23)CC1` (configuration not stated), with -0.542%.

On to `CCS(=O)(=O)Nc1ccc2c(c1)C1(CCOCC1)CN2C`, for which the cytotoxicity at 10 µM was -107%. As for `COc1ccc2ccccc2c1CNCC1CCS(=O)(=O)C1` (configuration not stated), the cytotoxicity at 10 µM worked out at 4.51%.

`Cn1cc(-c2ncc3c(c2C(=O)O)CCN(CC2CC2)C3)cn1`: the cytotoxicity at 10 µM was -104%. With `COCCNC(=O)[C@@]12CCO[C@@H]1CCN(Cc1ccncc1)C2`, the cytotoxicity at 10 µM was -77.3%.

On to `Cc1ccc(CN2C[C@@H]3[C@@H](C2)OCC(=O)N3Cc2ccncc2)s1`, for which the cytotoxicity at 10 µM was -67.7%. As to `CS(=O)(=O)N1CCc2ccc(=O)n(CCN3CCCC3)c2CC1`, the cytotoxicity at 10 µM was found to be 0.108%. In the case of `CCN1C(=O)CCC12CCCN(Cc1nccs1)C2` (configuration not stated), the cytotoxicity at 10 µM is -73.5%. Regarding `Cc1nnsc1CN1C[C@@H]2CC[C@H]1CN(Cc1ccccc1)C2`, the cytotoxicity at 10 µM was determined as 0.929%.
